# Experimental data as given in ChEMBL document CHEMBL1649151, “Urinary bactericidal activity of Doripenem versus that of levofloxacin in patients with complicated urinary tract infections or pyelonephritis” (Antimicrob Agents Chemother, 2009).
# Tests used:
# Escherichia coli [1] = assay: Antimicrobial activity against Escherichia coli 1949825 B-K isolated from patient with pyelonephritis assessed as >3-log reduction in urinary bacterial titer after 24 hrs; assay type: functional, Urine
# Method in brief: (§1)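 Patient urine was collected on day 3 of i.v. therapy (steady state) over 4-h intervals after infusion start, stored at –80°C, and sterile filtered. It was twofold serially diluted (1:0 to 1:131,072) in the patient's own pre-dose drug-free urine, inoculated to 1.0 x 10^6–9.5 x 10^6 CFU/ml, and incubated for 18 h at 37°C. Subcultures were grown on blood agar for 24 h. The UBT is the reciprocal of the highest dilution giving >99.9% kill.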
# Escherichia coli [2] = assay: Antimicrobial activity against Escherichia coli 1821385 B-C isolated from patient with pyelonephritis assessed as >3-log reduction in urinary bacterial titer after 8 hrs; assay type: functional, Urine
# Method in brief: (§2)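 Urine was collected on day 3 of i.v. therapy (steady state) over 4-h intervals from infusion start (0–4 to 20–24 h), stored at –80°C and sterile filtered. It was serially diluted twofold (1:0 up to 1:131,072) in the patient's own pre-dose drug-free urine. Microdilution used a final inoculum of 1.0 x 10^6 to 9.5 x 10^6 CFU/ml, incubated 18 h at 37°C in air. 10 µl was subcultured onto 5% blood Columbia agar for 24 h at 37°C. The bactericidal endpoint was >99.9% (>3-log) kill, reported as a reciprocal titer.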
# Escherichia coli [3] = assay: Antimicrobial activity against Escherichia coli 1889645 B-I isolated from patient with pyelonephritis assessed as >3-log reduction in urinary bacterial titer after 12 hrs; assay type: functional, Urine; method in brief: as §2
# Escherichia coli [4] = assay: Antimicrobial activity against Escherichia coli 2297257 B-W isolated from patient with pyelonephritis by Etest; assay type: functional
# Escherichia coli [5] = assay: Antimicrobial activity against Escherichia coli 1889646 B-F isolated from patient with pyelonephritis assessed as >3-log reduction in urinary bacterial titer after 16 hrs; assay type: functional, Urine; method in brief: as §2
# Escherichia coli [6] = assay: Antimicrobial activity against Escherichia coli 1889646 B-F isolated from patient with pyelonephritis assessed as >3-log reduction in urinary bacterial titer after 8 hrs; assay type: functional, Urine; method in brief: as §2
# Escherichia coli [7] = assay: Antimicrobial activity against Escherichia coli 2062717 B-P isolated from patient with pyelonephritis assessed as >3-log reduction in urinary bacterial titer after 8 hrs; assay type: functional, Urine
# Escherichia coli [8] = assay: Antimicrobial activity against Escherichia coli 2297257 B-W isolated from patient with pyelonephritis assessed as urinary bactericidal titer
# Escherichia coli [9] = assay: Antimicrobial activity against Escherichia coli 1949826 B-L isolated from patient with pyelonephritis assessed as >3-log reduction in urinary bacterial titer after 20 hrs; assay type: functional, Urine; method in brief: as §1
# Enterococcus faecalis [10] = assay: Antimicrobial activity against Enterococcus faecalis 2215770 B-T isolated from patient with pyelonephritis assessed as >3-log reduction in urinary bacterial titer after 4 hrs; assay type: functional, Urine
# Method in brief: (§3)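 Urine was collected before dosing and on day 3 of i.v. therapy (steady state), in 4-h intervals from infusion start (0–4 to 20–24 h), stored at −80°C and sterile filtered. It was serially diluted twofold (1:0 to 1:131,072) in the patient's drug-free pre-dose urine. Microdilution used an inoculum of 1.0 x 10^6–9.5 x 10^6 CFU/ml, incubated 18 h at 37°C, then subcultured 24 h on blood agar. The endpoint was >99.9% kill, reported as reciprocal titer.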
# [11] = system: Staphylococcus haemolyticus; assay: Antimicrobial activity against Staphylococcus haemolyticus 1949819 B-M isolated from patient with pyelonephritis assessed as >3-log reduction in urinary bacterial titer after 20 hrs; assay type: functional, Urine
# Escherichia coli [12] = assay: Antimicrobial activity against Escherichia coli 2297257 B-W isolated from patient with pyelonephritis assessed as >3-log reduction in urinary bacterial titer after 24 hrs; assay type: functional, Urine
# Escherichia coli [13] = assay: Antimicrobial activity against Escherichia coli 2062717 B-P isolated from patient with pyelonephritis assessed as >3-log reduction in urinary bacterial titer after 24 hrs; assay type: functional, Urine
# Enterococcus faecalis [14] = assay: Antimicrobial activity against Enterococcus faecalis 2215770 B-T isolated from patient with pyelonephritis assessed as >3-log reduction in urinary bacterial titer after 24 hrs; assay type: functional, Urine; method in brief: as §3
# Pseudomonas aeruginosa [15] = assay: Antimicrobial activity against Pseudomonas aeruginosa 1821383 B-E isolated from patient with pyelonephritis assessed as >3-log reduction in urinary bacterial titer after 20 hrs; assay type: functional, Urine
# Escherichia coli [16] = assay: Antimicrobial activity against Escherichia coli 1821386 B-D isolated from patient with pyelonephritis assessed as >3-log reduction in urinary bacterial titer after 24 hrs; assay type: functional, Urine; method in brief: as §2
# Escherichia coli [17] = assay: Antimicrobial activity against Escherichia coli 1655646 A-Y isolated from patient with pyelonephritis assessed as >3-log reduction in urinary bacterial titer after 20 hrs; assay type: functional, Urine; method in brief: as §3
# Pseudomonas aeruginosa [18] = assay: Antimicrobial activity against Pseudomonas aeruginosa 1821383 B-E isolated from patient with pyelonephritis by Etest; assay type: functional
# Staphylococcus aureus [19] = assay: Antimicrobial activity against Staphylococcus aureus 2215767-9 B-S isolated from patient with pyelonephritis assessed as >3-log reduction in urinary bacterial titer after 24 hrs; assay type: functional, Urine
# Escherichia coli [20] = assay: Antimicrobial activity against Escherichia coli 2062716 B-R isolated from patient with pyelonephritis assessed as >3-log reduction in urinary bacterial titer after 16 hrs; assay type: functional, Urine; method in brief: as §1
# Escherichia coli [21] = assay: Antimicrobial activity against Escherichia coli 1821386 B-D isolated from patient with pyelonephritis assessed as >3-log reduction in urinary bacterial titer after 16 hrs; assay type: functional, Urine; method in brief: as §2
# Escherichia coli [22] = assay: Antimicrobial activity against Escherichia coli 2062716 B-R isolated from patient with pyelonephritis assessed as >3-log reduction in urinary bacterial titer after 4 hrs; assay type: functional, Urine; method in brief: as §1
# Escherichia coli [23] = assay: Antimicrobial activity against Escherichia coli 1780064 A-X isolated from patient with pyelonephritis by Etest; assay type: functional
# Enterococcus faecalis [24] = assay: Antimicrobial activity against Enterococcus faecalis 2215767-10 B-S isolated from patient with pyelonephritis assessed as >3-log reduction in urinary bacterial titer after 16 hrs; assay type: functional, Urine; method in brief: as §3
# Escherichia coli [25] = assay: Antimicrobial activity against Escherichia coli 1780064 A-X isolated from patient with pyelonephritis assessed as >3-log reduction in urinary bacterial titer after 12 hrs; assay type: functional, Urine; method in brief: as §3
# [26] = system: Staphylococcus epidermidis; assay: Antimicrobial activity against Staphylococcus epidermidis 2297262-9 B-V isolated from patient with pyelonephritis assessed as >3-log reduction in urinary bacterial titer after 20 hrs; assay type: functional, Urine
# Serratia marcescens [27] = assay: Antimicrobial activity against Serratia marcescens 2297260 B-U isolated from patient with pyelonephritis assessed as >3-log reduction in urinary bacterial titer after 20 hrs; assay type: functional, Urine
# Serratia marcescens [28] = assay: Antimicrobial activity against Serratia marcescens 2297260 B-U isolated from patient with pyelonephritis by Etest; assay type: functional
# [29] = system: Staphylococcus epidermidis; assay: Antimicrobial activity against Staphylococcus epidermidis 1949822 B-J isolated from patient with pyelonephritis assessed as >3-log reduction in urinary bacterial titer after 4 hrs; assay type: functional, Urine
# [30] = system: Staphylococcus epidermidis; assay: Antimicrobial activity against Staphylococcus epidermidis 2297262-9 B-V isolated from patient with pyelonephritis assessed as >3-log reduction in urinary bacterial titer after 24 hrs; assay type: functional, Urine
# Escherichia coli [31] = assay: Antimicrobial activity against Escherichia coli 1889647 B-H isolated from patient with pyelonephritis assessed as >3-log reduction in urinary bacterial titer after 24 hrs; assay type: functional, Urine; method in brief: as §2
# Staphylococcus aureus [32] = assay: Antimicrobial activity against Staphylococcus aureus 1889640 A-Z isolated from patient with pyelonephritis assessed as >3-log reduction in urinary bacterial titer after 8 hrs; assay type: functional, Urine
# Staphylococcus aureus [33] = assay: Antimicrobial activity against Staphylococcus aureus 2215767-9 B-S isolated from patient with pyelonephritis assessed as >3-log reduction in urinary bacterial titer after 8 hrs; assay type: functional, Urine
# Staphylococcus aureus [34] = assay: Antimicrobial activity against Staphylococcus aureus 1889640 A-Z isolated from patient with pyelonephritis assessed as >3-log reduction in urinary bacterial titer after 12 hrs; assay type: functional, Urine
compound,measurement,setting,value
C[C@@H](O)[C@H]1C(=O)N2C(C(=O)O)=C(S[C@@H]3CN[C@H](CNS(N)(=O)=O)C3)[C@H](C)[C@H]12 [DORIPENEM],urinary bactericidal titer,Escherichia coli [1],256 reciprocal titer
same,urinary bactericidal titer,Escherichia coli [2],256 reciprocal titer
same,urinary bactericidal titer,Escherichia coli [3],131000 reciprocal titer
same,MIC,Escherichia coli [4],0.015 µg/mL
same,urinary bactericidal titer,Escherichia coli [5],8192 reciprocal titer
same,urinary bactericidal titer,Escherichia coli [6],32800 reciprocal titer
same,urinary bactericidal titer,Escherichia coli [7],1024 reciprocal titer
same,urinary bactericidal titer,Escherichia coli [8],4096 reciprocal titer
same,urinary bactericidal titer,Escherichia coli [9],65500 reciprocal titer
same,urinary bactericidal titer,Enterococcus faecalis [10],2048 reciprocal titer
same,urinary bactericidal titer,[11],2048 reciprocal titer
same,urinary bactericidal titer,Escherichia coli [12],4096 reciprocal titer
same,urinary bactericidal titer,Escherichia coli [13],2048 reciprocal titer
same,urinary bactericidal titer,Enterococcus faecalis [14],512 reciprocal titer
C[C@H]1COc2c(N3CCN(C)CC3)c(F)cc3c(=O)c(C(=O)O)cn1c23.C[C@H]1COc2c(N3CCN(C)CC3)c(F)cc3c(=O)c(C(=O)O)cn1c23.O [LEVOFLOXACIN],urinary bactericidal titer,Pseudomonas aeruginosa [15],128 reciprocal titer
same,urinary bactericidal titer,Escherichia coli [16],2048 reciprocal titer
same,urinary bactericidal titer,Escherichia coli [17],1024 reciprocal titer
same,MIC,Pseudomonas aeruginosa [18],0.25 µg/mL
same,urinary bactericidal titer,Staphylococcus aureus [19],0 reciprocal titer
same,urinary bactericidal titer,Escherichia coli [20],256 reciprocal titer
same,urinary bactericidal titer,Escherichia coli [21],4096 reciprocal titer
same,urinary bactericidal titer,Escherichia coli [22],1024 reciprocal titer
same,MIC,Escherichia coli [23],0.047 µg/mL
same,urinary bactericidal titer,Enterococcus faecalis [24],0 reciprocal titer
same,urinary bactericidal titer,Escherichia coli [25],256 reciprocal titer
same,urinary bactericidal titer,[26],2 reciprocal titer
same,urinary bactericidal titer,Serratia marcescens [27],32 reciprocal titer
same,MIC,Serratia marcescens [28],0.19 µg/mL
same,urinary bactericidal titer,[29],4 reciprocal titer
same,urinary bactericidal titer,[30],2 reciprocal titer
same,urinary bactericidal titer,Escherichia coli [31],256 reciprocal titer
same,urinary bactericidal titer,Staphylococcus aureus [32],128 reciprocal titer
same,urinary bactericidal titer,Staphylococcus aureus [33],0 reciprocal titer
same,urinary bactericidal titer,Staphylococcus aureus [34],128 reciprocal titer
